Bioassay records as filed in PubChem BioAssay.
SENP1 inh: blocks the human SENP1 SUMO protease catalytic domain. inhibition, % at 10 µM. 360,000 compounds, 0.21% hits. recombinant SENP1 catalytic domain, CyPet-SUMO1-YPet FRET cleavage. AID 624204. Q9P0U3;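 active = inhibition at least 30% at 10 µM, raw YFP signal under a set limit, fluorescence ratio 0.5 to 1.5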
Target sequence (Q9P0U3 419-644 limits assumed): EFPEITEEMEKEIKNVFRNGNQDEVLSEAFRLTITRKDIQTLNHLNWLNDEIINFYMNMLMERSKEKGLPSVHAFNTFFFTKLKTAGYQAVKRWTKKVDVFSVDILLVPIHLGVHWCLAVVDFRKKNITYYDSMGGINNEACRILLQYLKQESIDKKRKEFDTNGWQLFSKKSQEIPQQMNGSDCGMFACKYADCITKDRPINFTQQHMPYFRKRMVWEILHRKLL
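Assay system: hSENP1 catalytic domain, recombinant. Amount: SENP1 enzyme, 20 pM final. Schedule: 50 min reaction, RT, dark. Technique: FRET, CFP and YFP emission. Control set: no-enzyme wells low, DMSO-plus-enzyme wells high control.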
UCH37 inh: blocks the human deubiquitinase UCH37; purified proteasome/UCH37, Ub-AMC cleavage fluorescence; inhibition, % (test concentration not listed); 330,000 compounds, 0.33% hits; AID 588478;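 active = mean inhibition over replicate wells above about 20%, limit read from the data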
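Signal – fluorescence, ex 355 nm, em 460 nm · System – Proteasome-bound UCH37 · Input – 0.15 nM proteasome as dispensed · Timing – 30 min preincubation with enzyme, 25 min cleavage at room temperature · Read-out basis – percent inhibition of cleavage signal versus uninhibited and no-proteasome wells · Medium – Tris-HCl pH 7.4 with ATP-MgCl2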
NadD inh: blocks S. aureus nicotinate mononucleotide adenylyltransferase. purified NadD enzyme, colorimetric absorbance read-out. inhibition, % at 20 µM. 360,000 compounds, 0.78% hits. AID 602399; in the data active = inhibition above about 26%
ATG4B inhibitor: inhibitors of human ATG4B cysteine protease; ATG4B cleavage of LC3-PLA2, NBD-HPC fluorescence, 1 h; inhibition, % at 8.33 µM; 340,000 compounds, 0.51% hits; in the data active = inhibition above about 40%
Target sequence (Q9Y4P1 whole entry, looked up): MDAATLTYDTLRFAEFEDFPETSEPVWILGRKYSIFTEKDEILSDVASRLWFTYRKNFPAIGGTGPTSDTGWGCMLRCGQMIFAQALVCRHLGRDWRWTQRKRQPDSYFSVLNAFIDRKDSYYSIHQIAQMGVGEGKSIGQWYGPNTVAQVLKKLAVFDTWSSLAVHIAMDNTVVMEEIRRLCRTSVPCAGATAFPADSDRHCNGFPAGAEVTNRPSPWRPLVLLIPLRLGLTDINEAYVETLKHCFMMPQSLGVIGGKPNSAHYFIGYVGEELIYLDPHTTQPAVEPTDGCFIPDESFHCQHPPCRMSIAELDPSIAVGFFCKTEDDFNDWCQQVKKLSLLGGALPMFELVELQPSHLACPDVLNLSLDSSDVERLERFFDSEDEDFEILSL
NR3A LBD binder: modulates the human NR3A ligand-binding domain. NR3A LBD differential scanning fluorimetry, Tm shift; 0% = protein alone, 100% = glycine-bound protein. 340,000 compounds, 2.5% hits. Tm shift relative to glycine control, % at 25 µM;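 active = melting temperature shift of at least 10% of the positive control shift, at one fixed dose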
Hits are given with their value; . = inactive; / = no result given. This is a sample that favours compounds with a hit; in the whole collection about 3.6% have one here.

SMILES	SENP1 inh	UCH37 inh	NadD inh	ATG4B inhibitor	NR3A LBD binder
COc1ccc(C(=O)Nc2ccc(S(=O)(=O)Nc3cnc4ccccc4n3)cc2)cc1	.	.	.	.	.
Cc1ccc(S(=O)(=O)NCCC(=O)Nc2ccc(Cl)c(Cl)c2)cc1	.	.	.	.	10.0
CCN(CCCNc1cc2c(c(N)c1S(=O)(=O)O)C(=O)c1ccccc1C2=O)c1ccccc1	.	/	52	/	/
COc1ccccc1NC(=O)COc1ccc(/C=N/NC(=O)c2cccnc2)cc1	.	/	.	.	.
O=C1CNC(=O)c2c(nc3n2CCC3)N1	.	.	.	.	11
COC(=O)c1cc2ccsc2n1Cc1cccc(F)c1	.	.	.	.	.
COc1cc(C=NNC(=O)CCn2c3ccccc3c3ccccc32)cc(OC)c1OC	/	.	/	/	/
O=C(Nc1cc(C(F)(F)F)ccc1Cl)C(NCc1ccccc1)c1ccccc1 (stereo not drawn)	.	.	.	.	18
O=C(Nc1ccc(Cl)cc1)Nc1nc(-c2ccccc2)cs1	.	/	.	.	11
Cc1ccc(N=Cc2cc3c(cc2O)OC(N)=C(C#N)C3c2ccccc2)cc1 (stereo not drawn)	.	.	.	.	12.1
O=[N+]([O-])c1cccc(S(=O)(=O)Nc2ccccn2)c1	.	/	.	/	/
Oc1cccc(C=NNc2nn3cnnc3c3ccccc23)c1	/	.	/	/	/
COc1cc(C=NNC(=O)c2ccncc2)ccc1OCc1cnc(Cl)s1	/	.	/	/	/
CC(c1ccco1)N(C(=O)Nc1ccc(Cl)cc1)c1ccccn1 (stereo not drawn)	.	.	.	.	10.5
Cc1sc2ncnc(N3CCC(C(=O)Nc4ccc(OC(F)F)c(Cl)c4)CC3)c2c1C	.	.	.	.	10.0
O=C(O)c1cc2c(s1)-c1ccccc1CC2	.	.	.	.	.
O=C(NN=Cc1cc2c(cc1Br)OCO2)C1COc2ccccc2O1 (stereo not drawn)	/	.	/	/	/
CSc1nc(-c2ccccc2)cc(C(F)(F)F)c1C#N	.	.	.	.	.
O=C(NN=Cc1ccccn1)c1ccc([N+](=O)[O-])cc1	/	.	/	/	/
COc1ccc(OC)c(NC(=O)c2cc(-c3cc(C)ccc3O)n[nH]2)c1	.	.	.	.	37.4
COc1ccc(C=NNc2ncnc3c2[nH]c2ccccc23)c(OC)c1OC	/	.	/	/	/
O=C(c1cccc(S(=O)(=O)NCc2ccccc2)c1)N1CCCCC1	.	.	.	.	.
COc1ccc(-c2cn[nH]c2-c2ccc(OCc3ccc(F)cc3)cc2O)cc1OC	.	.	.	.	15.9
CC(O)(CS(=O)(=O)Cc1ccccc1)c1ccccc1 (stereo not drawn)	.	.	.	.	.
COc1cc(/C=N/NC(=O)Nc2cccc3nsnc23)cc(OC)c1OC	.	/	.	.	.
SMILES	SENP1 inh	UCH37 inh	NadD inh	ATG4B inhibitor	NR3A LBD binder
Cc1ccc(NC(=O)Nc2cc(C(F)(F)F)c[nH]c2=O)cc1	.	.	.	.	24
COc1ccc2nc(Nc3nc(C)c(C(C)=O)s3)sc2c1	.	.	.	.	10.7
O=c1c2ccccc2oc2ccccc12	.	/	.	/	/
C=CCC1CCCC(=NNS(=O)(=O)c2ccc(C)cc2)C1 (stereo not drawn)	/	.	/	/	/
Cc1ccc(-c2nnc(SCC(=O)NN=Cc3c(C)nn(-c4ccccc4)c3C)n2-c2ccccc2)cc1	/	.	/	/	/
COc1ccc(C(C)=NN2CCOCC2)c(O)c1	/	.	/	/	/
Nc1nonc1-n1nnc(C(=O)NN=Cc2ccc(OCc3ccccc3)cc2)c1CNc1ccccc1	/	.	/	/	/
Cc1ccc(NC(=O)CSc2ccc(C(N)=O)cc2[N+](=O)[O-])cc1	.	.	.	.	25.1
COc1ccc(CC(=O)N(C)Cc2ccc(C(C)(C)C)cc2)cc1S(=O)(=O)N1CCOCC1	.	.	.	.	11
CCOc1ccc(-c2c(C(=O)N/N=C/c3c[nH]c4ccccc34)nnn2-c2nonc2N)cc1	.	/	.	.	32.4
O=C(Nc1cccc(NC(=O)c2ccco2)c1)c1cccc(Br)c1	.	.	.	.	15
O=C(Nc1ccc(Nc2ccccc2)cc1)c1ccc(Cl)cc1[N+](=O)[O-]	.	.	.	.	12
CCN(CC)c1ccc(C=NN2CCN(c3ccccn3)CC2)cc1	/	.	/	/	/
C=C(C)COc1ccc(-c2nc(N)ncc2-c2ccc(Cl)cc2)c(O)c1	.	.	.	.	20
CN1CCN(c2ccc(S(=O)(=O)N3CCCCC3)cc2NC(=O)/C=C/c2ccc(Cl)c([N+](=O)[O-])c2)CC1	.	.	.	.	.
O=C(Nc1cccc(F)c1)Nc1ccc(Cl)cn1	.	.	.	.	.
CCn1c(SCC(=O)Nc2oc(-c3ccccc3)c(-c3ccccc3)c2C#N)nnc1-c1cc(OC)cc(OC)c1	.	.	51	.	.
O=C(NCCNc1ccc([N+](=O)[O-])cc1)c1ccc(Cl)cc1	.	.	.	.	13
COc1ccc(CNc2cc(C)ccn2)cc1	.	.	.	.	10.4
CCOc1ccc(C=NNC(=O)c2cc3c(OC)cc(OC)cc3[nH]2)cc1OC	/	.	/	/	/
O=Cc1cc(N=Nc2ccc(S(=O)(=O)O)cc2)ccc1O	.	21	.	.	.
O=[N+]([O-])c1ccc(O)c(/C=N/NC(=S)Nc2ccc(Cl)cc2Cl)c1	.	/	.	.	.
Nc1c(C(=O)Nc2ccccc2)sc2nc(-c3cccnc3)ccc12	/	.	/	/	/
CC1(C)CC(=O)CC(=NNC(=S)NCc2ccccc2)C1	/	.	/	/	/
COc1ccc(Nc2ccc(Nc3ccc(OC)cc3)nn2)cc1	.	.	.	.	27
SMILES	SENP1 inh	UCH37 inh	NadD inh	ATG4B inhibitor	NR3A LBD binder
O=C(NN=Cc1cc(Cl)ccc1O)c1ccncc1	/	.	/	/	/
Cc1[nH]nc(-c2ccc(O)cc2O)c1Oc1ccccc1	.	.	.	.	32
COc1ccc(C=Nn2c(C)nc3ccccc3c2=O)cc1	/	.	/	/	/
NC(=S)NN=Cc1c(OCc2ccccc2Cl)ccc2ccccc12	/	.	/	/	/
CCC(C)NC(=O)CSc1nc(-c2cccs2)cc(C(F)(F)F)n1 (stereo not drawn)	.	.	.	.	.
Cc1ccc(-c2nc3ccccc3[nH]2)s1	58.6	.	.	.	.
O=C(NCc1ccco1)C1CC(c2ccc(C(F)(F)F)cc2)=NO1 (stereo not drawn)	.	27	.	.	.
O=C(Nc1cccc(Cl)c1)Nc1ccc(Br)cc1F	.	.	.	.	21
CCOC(=O)NC(=O)/C(N=Nc1cccc(C(F)(F)F)c1)=C(\C)O	.	.	.	.	.
CCOc1ccc(-c2c(C(=O)NN=Cc3ccc(OC)cc3)nnn2-c2nonc2N)cc1	/	.	/	/	/
COc1cc(N=Nc2ccc(Br)cc2)cc(C=O)c1O	.	/	.	/	/
O=C1N/C(=N\N=Cc2cccs2)SC1Cc1cccc(Cl)c1Cl (stereo not drawn)	/	.	/	/	/
Nc1c(Cl)cc2c(c1Oc1ccccc1)C(=O)c1ccccc1C2=O	70	.	.	.	.
CSc1ccccc1NC(=O)Nc1cccc(F)c1	.	.	.	.	.
Oc1ccc(-c2nc3ccc4ccccc4c3c3c2CCC3)cc1O	.	.	39.2	.	13.1
CC(C)c1ccc(OCc2cccc(C(=O)NN=Cc3cccnc3)c2)cc1	/	.	/	/	/
